Assay results published in ChEMBL document CHEMBL1687811, “Outbreak of meropenem-resistant Serratia marcescens comediated by chromosomal AmpC beta-lactamase overproduction and outer membrane protein loss” (2010).
Values after ≈ are worked out from the molar mass of the structure shown.

Assays:
[1] = test system: Serratia marcescens; test: Antimicrobial activity against beta-lactamase AmpC producing meropenem-resistant Serratia marcescens by agar dilution method; format: functional
Method in brief: (§1)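 MICs by agar dilution following CLSI guidelines, with E. coli ATCC 25922 and P. aeruginosa ATCC 27853 as MIC reference strains. Where added, clavulanic acid served as the ESBL inhibitor and phenyl-arginine-β-naphthylamide as the efflux-pump inhibitor, each incorporated into the susceptibility test.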

[2] = test system: Escherichia coli; test: Antimicrobial activity against azide-resistant Escherichia coli J53 by agar dilution method
[3] = test system: Serratia marcescens; test: Antimicrobial activity against Serratia marcescens ATCC 8100 by agar dilution method; format: functional
Method in brief: (§2)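 MICs by agar dilution following CLSI guidelines, with E. coli ATCC 25922 and P. aeruginosa ATCC 27853 as MIC reference strains. Where an inhibitor was added, boronic acid or cloxacillin served as the AmpC inhibitor.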

[4] = test system: Serratia marcescens; test: Antimicrobial activity against beta-lactamase ompC intact/ompF deficient Serratia marcescens isolate YMC0582 by agar dilution method; format: functional; method in brief: as §1
[5] = test system: Serratia marcescens; test: Antimicrobial activity against beta-lactamase ompC intact/ompF deficient Serratia marcescens isolate YMC0584 by agar dilution method; format: functional; method in brief: as §1
[6] = test system: Serratia marcescens; test: Antimicrobial activity against beta-lactamase ompC intact/ompF deficient Serratia marcescens isolate YMC0583 by agar dilution method; format: functional; method in brief: as §1
[7] = test system: Serratia marcescens; test: Antimicrobial activity against beta-lactamase ompC intact/ompF deficient Serratia marcescens isolate YMC0547 by agar dilution method; format: functional; method in brief: as §1
[8] = test system: Serratia marcescens; test: Antimicrobial activity against beta-lactamase ompC intact/ompF deficient Serratia marcescens isolate YMC0564 by agar dilution method; format: functional; method in brief: as §1
[9] = test system: Serratia marcescens; test: Antimicrobial activity against beta-lactamase ompC intact/ompF deficient Serratia marcescens isolate YMC0566 by agar dilution method; format: functional; method in brief: as §1
[10] = test system: Serratia marcescens; test: Antimicrobial activity against beta-lactamase ompC intact/ompF deficient Serratia marcescens isolate YMC0570 by agar dilution method; format: functional; method in brief: as §1
[11] = test system: Serratia marcescens; test: Antimicrobial activity against beta-lactamase ompC intact/ompF deficient Serratia marcescens isolate YMC0573 by agar dilution method; format: functional; method in brief: as §1
[12] = test system: Serratia marcescens; test: Antimicrobial activity against beta-lactamase ompC intact/ompF deficient Serratia marcescens isolate YMC0579 by agar dilution method; format: functional; method in brief: as §1
[13] = test system: Serratia marcescens; test: Antimicrobial activity against beta-lactamase ompC/ompF deficient Serratia marcescens ATCC 8100 by agar dilution method; format: functional
[14] = test system: Serratia marcescens; test: Antimicrobial activity against beta-lactamase AmpC producing meropenem-resistant Serratia marcescens by agar dilution method in presence of 4 ug/ml of clavulanic acid; format: functional; method in brief: as §1
[15] = test system: Escherichia coli; test: Antimicrobial activity against azide-resistant Escherichia coli J53 by agar dilution method in presence 4 ug/ml of clavulanic acid; format: functional; method in brief: as §1
[16] = test system: Serratia marcescens; test: Antimicrobial activity against Serratia marcescens ATCC 8100 by agar dilution method in presence of 4 ug/ml of clavulanic acid; format: functional; method in brief: as §1
[17] = test system: Serratia marcescens; test: Antimicrobial activity against Serratia marcescens ATCC 8100 by agar dilution method in presence of 300 ug/ml of boronic acid; format: functional; method in brief: as §2
[18] = test system: Serratia marcescens; test: Antimicrobial activity against Serratia marcescens ATCC 8100 by agar dilution method in presence of 20 ug/ml of phenyl-arginine-beta-naphthylamide; format: functional; method in brief: as §1
[19] = test system: Serratia marcescens; test: Antimicrobial activity against Serratia marcescens ATCC 8100 by agar dilution method in presence of 250 ug/ml of cloxacillin; format: functional; method in brief: as §2

Work on `CCN1CCN(C(=O)N[C@@H](C(=O)N[C@@H]2C(=O)N3[C@@H]2SC(C)(C)[C@@H]3C(=O)O)c2ccccc2)C(=O)C1=O` [PIPERACILLIN] yielded an MIC [1] of over 256 µg/mL, an MIC [2] of 1 µg/mL (≈ 1.93 µM) and an MIC [3] of over 256 µg/mL.
`C[C@H]1[C@H](NC(=O)/C(=N\OC(C)(C)C(=O)O)c2csc(N)n2)C(=O)N1S(=O)(=O)O` [AZTREONAM] was tested, and the MIC [1] was 8 µg/mL (≈ 18.4 µM) and the MIC [3] was 64 µg/mL (≈ 147 µM).
`C[C@@H](O)[C@H]1C(=O)N2C(C(=O)O)=C(SCCNC=N)C[C@H]12` [IMIPENEM ANHYDROUS] showed an MIC [4] of 4 µg/mL (≈ 13.4 µM), an MIC [5] of 8 µg/mL (≈ 26.7 µM) and an MIC [6] of 4 µg/mL (≈ 13.4 µM). The MIC [7] was 8 µg/mL (≈ 26.7 µM), the MIC [8] was 4 µg/mL (≈ 13.4 µM) and the MIC [9] was 4 µg/mL (≈ 13.4 µM). For the same compound, the MIC [10] was 4 µg/mL (≈ 13.4 µM), the MIC [11] was 4 µg/mL (≈ 13.4 µM) and the MIC [12] was 4 µg/mL (≈ 13.4 µM). The MIC [13] was 0.02 µg/mL (≈ 0.0668 µM), the MIC [1] was 0.12 µg/mL (≈ 0.401 µM) and the MIC [3] was 4 µg/mL (≈ 13.4 µM). It also gave an MIC [14] of 0.06 µg/mL, an MIC [15] of 0.12 µg/mL and an MIC [16] of 4 µg/mL. It also gave an MIC [17] of 0.5 µg/mL, an MIC [18] of 4 µg/mL and an MIC [19] of 0.094 µg/mL.
GENTAMICIN was tested, and the MIC [1] was 32 µg/mL and the MIC [3] was over 256 µg/mL.
`CO[C@@]1(NC(=O)Cc2cccs2)C(=O)N2C(C(=O)O)=C(COC(N)=O)CS[C@@H]21` [CEFOXITIN] gave an MIC [1] of 4 µg/mL (≈ 9.36 µM), an MIC [2] of 4 µg/mL (≈ 9.36 µM) and an MIC [3] of over 256 µg/mL.
Work on `CC(C)(O/N=C(\C(=O)N[C@@H]1C(=O)N2C(C(=O)[O-])=C(C[n+]3ccccc3)CS[C@H]12)c1csc(N)n1)C(=O)O` [CEFTAZIDIME] yielded an MIC [1] of 2 µg/mL (≈ 3.66 µM), an MIC [2] of 0.25 µg/mL (≈ 0.457 µM) and an MIC [3] of 128 µg/mL (≈ 234 µM).
In the case of `C[C@@H](O)[C@H]1C(=O)N2C(C(=O)O)=C(S[C@@H]3CN[C@H](C(=O)N(C)C)C3)[C@H](C)[C@H]12` [MEROPENEM], the MIC [4] is reported as 16 µg/mL (≈ 41.7 µM), the MIC [5] is reported as 16 µg/mL (≈ 41.7 µM) and the MIC [6] is reported as 16 µg/mL (≈ 41.7 µM). It also gave an MIC [7] of 32 µg/mL (≈ 83.4 µM), an MIC [8] of 16 µg/mL (≈ 41.7 µM) and an MIC [9] of 16 µg/mL (≈ 41.7 µM). For the same compound, the MIC [10] was 16 µg/mL (≈ 41.7 µM), the MIC [11] was 16 µg/mL (≈ 41.7 µM) and the MIC [12] was 16 µg/mL (≈ 41.7 µM). The MIC [13] was 0.25 µg/mL (≈ 0.652 µM), the MIC [1] was 0.015 µg/mL (≈ 0.0391 µM) and the MIC [2] was 0.03 µg/mL (≈ 0.0782 µM). For the same compound, the MIC [3] was 16 µg/mL (≈ 41.7 µM), the MIC [14] was 0.015 µg/mL and the MIC [15] was 0.015 µg/mL. The MIC [16] was 16 µg/mL, the MIC [17] was 1 µg/mL and the MIC [18] was 8 µg/mL. It also gave an MIC [19] of 0.008 µg/mL.
`CO/N=C(\C(=O)N[C@@H]1C(=O)N2C(C(=O)O)=C(COC(C)=O)CS[C@H]12)c1csc(N)n1` [CEFOTAXIME] was tested, and the MIC [1] was 32 µg/mL (≈ 70.3 µM), the MIC [2] was at most 0.12 µg/mL and the MIC [3] was over 256 µg/mL.
`O=C(O)c1cn(C2CC2)c2cc(N3CCNCC3)c(F)cc2c1=O` [CIPROFLOXACIN] gave an MIC [1] of at most 0.12 µg/mL and an MIC [3] of 8 µg/mL (≈ 24.1 µM).
